Measured values taken from ChEMBL document CHEMBL4330181, “Cytosine-Based TET Enzyme Inhibitors” (ACS Med Chem Lett, 2019).
The source made the active and inactive calls. No cut-off for these calls is given here.

Key:
[1] = biological target: Methylcytosine dioxygenase TET2 (Homo sapiens) (UniProt Q6N021); experiment: Inhibition of recombinant human C-terminal His/N-terminal FLAG-tagged TET2 (1129 to 2002 residues) expressed in baculovirus infected sf9 cells assessed as reduction in oxidation of methylated dsDNA at 100 uM after 2 hrs by chemiluminescence assay relative to control
Outline: (§1)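 ELISA of oxidation of methylated double-stranded DNA by recombinant human TET1 or TET2, inhibitor tested at 100 μM. N = 3, mean ± SEM; two-way ANOVA.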

[2] = biological target: Methylcytosine dioxygenase TET1 (Homo sapiens) (UniProt Q8NFU7); experiment: Inhibition of recombinant human N-terminal FLAG-tagged TET1 (1418 to 2136 residues) expressed in baculovirus infected sf9 cells assessed as reduction in oxidation of methylated dsDNA at 100 uM after 2 hrs by chemiluminescence assay relative to control; outline: as §1
Sequence of Methylcytosine dioxygenase TET1 (Homo sapiens) (Q8NFU7 whole entry, the tested form may be a part): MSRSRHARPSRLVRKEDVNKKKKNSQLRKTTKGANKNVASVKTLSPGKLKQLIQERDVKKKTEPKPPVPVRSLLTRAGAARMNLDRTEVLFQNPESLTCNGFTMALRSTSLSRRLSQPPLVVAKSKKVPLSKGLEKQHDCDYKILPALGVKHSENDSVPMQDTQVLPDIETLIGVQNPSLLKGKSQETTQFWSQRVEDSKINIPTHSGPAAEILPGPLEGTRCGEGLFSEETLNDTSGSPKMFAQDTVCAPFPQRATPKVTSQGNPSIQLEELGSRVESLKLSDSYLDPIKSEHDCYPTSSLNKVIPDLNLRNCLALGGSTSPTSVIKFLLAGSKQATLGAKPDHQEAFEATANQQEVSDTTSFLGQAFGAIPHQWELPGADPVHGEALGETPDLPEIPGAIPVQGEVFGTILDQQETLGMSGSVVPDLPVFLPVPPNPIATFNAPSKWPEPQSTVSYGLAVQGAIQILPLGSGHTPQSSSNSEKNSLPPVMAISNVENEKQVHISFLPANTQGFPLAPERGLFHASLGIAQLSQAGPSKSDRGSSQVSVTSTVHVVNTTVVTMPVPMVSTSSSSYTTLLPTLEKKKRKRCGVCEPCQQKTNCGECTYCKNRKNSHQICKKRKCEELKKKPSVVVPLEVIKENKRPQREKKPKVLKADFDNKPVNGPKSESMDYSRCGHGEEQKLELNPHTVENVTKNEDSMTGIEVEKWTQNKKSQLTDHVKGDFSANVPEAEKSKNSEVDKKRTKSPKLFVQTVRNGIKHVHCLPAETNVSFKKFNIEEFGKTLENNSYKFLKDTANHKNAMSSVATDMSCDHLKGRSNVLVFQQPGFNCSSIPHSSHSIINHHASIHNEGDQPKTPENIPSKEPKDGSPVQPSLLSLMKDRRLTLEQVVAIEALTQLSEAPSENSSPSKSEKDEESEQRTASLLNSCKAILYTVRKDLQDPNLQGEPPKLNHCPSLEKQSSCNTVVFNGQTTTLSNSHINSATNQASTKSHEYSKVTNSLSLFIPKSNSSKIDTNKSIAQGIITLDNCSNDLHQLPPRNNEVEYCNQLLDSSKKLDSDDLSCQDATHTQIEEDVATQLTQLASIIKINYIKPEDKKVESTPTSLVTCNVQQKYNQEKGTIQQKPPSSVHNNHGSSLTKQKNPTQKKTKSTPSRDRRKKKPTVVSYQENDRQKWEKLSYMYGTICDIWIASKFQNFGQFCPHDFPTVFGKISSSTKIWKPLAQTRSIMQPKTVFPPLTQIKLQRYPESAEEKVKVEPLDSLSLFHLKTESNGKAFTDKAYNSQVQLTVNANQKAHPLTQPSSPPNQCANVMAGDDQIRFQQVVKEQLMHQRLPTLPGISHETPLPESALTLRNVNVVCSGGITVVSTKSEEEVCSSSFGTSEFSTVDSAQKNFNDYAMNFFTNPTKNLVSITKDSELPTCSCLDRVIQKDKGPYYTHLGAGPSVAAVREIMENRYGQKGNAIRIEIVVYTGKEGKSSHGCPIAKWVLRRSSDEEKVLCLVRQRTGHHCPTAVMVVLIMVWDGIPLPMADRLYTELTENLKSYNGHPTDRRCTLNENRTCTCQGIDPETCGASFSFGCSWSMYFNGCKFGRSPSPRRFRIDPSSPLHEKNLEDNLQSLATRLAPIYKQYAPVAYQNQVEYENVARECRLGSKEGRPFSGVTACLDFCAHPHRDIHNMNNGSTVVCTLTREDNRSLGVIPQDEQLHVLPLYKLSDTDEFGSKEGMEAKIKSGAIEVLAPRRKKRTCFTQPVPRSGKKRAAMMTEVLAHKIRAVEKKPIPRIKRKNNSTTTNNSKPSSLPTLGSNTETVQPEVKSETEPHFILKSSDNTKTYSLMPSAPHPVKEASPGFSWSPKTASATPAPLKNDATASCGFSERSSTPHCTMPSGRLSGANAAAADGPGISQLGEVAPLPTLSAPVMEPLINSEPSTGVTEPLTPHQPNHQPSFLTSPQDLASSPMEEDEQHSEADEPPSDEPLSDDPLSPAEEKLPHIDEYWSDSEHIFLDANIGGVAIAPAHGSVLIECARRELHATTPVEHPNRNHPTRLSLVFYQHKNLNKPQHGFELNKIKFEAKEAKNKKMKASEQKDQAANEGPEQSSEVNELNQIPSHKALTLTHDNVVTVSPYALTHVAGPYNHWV

[3] = biological target: DNA (cytosine-5)-methyltransferase 3A (Homo sapiens) (UniProt Q9Y6K1); experiment: Inhibition of DNMT3A (unknown origin) at 500 uM
Sequence of DNA (cytosine-5)-methyltransferase 3A (Homo sapiens) (Q9Y6K1 whole entry, looked up): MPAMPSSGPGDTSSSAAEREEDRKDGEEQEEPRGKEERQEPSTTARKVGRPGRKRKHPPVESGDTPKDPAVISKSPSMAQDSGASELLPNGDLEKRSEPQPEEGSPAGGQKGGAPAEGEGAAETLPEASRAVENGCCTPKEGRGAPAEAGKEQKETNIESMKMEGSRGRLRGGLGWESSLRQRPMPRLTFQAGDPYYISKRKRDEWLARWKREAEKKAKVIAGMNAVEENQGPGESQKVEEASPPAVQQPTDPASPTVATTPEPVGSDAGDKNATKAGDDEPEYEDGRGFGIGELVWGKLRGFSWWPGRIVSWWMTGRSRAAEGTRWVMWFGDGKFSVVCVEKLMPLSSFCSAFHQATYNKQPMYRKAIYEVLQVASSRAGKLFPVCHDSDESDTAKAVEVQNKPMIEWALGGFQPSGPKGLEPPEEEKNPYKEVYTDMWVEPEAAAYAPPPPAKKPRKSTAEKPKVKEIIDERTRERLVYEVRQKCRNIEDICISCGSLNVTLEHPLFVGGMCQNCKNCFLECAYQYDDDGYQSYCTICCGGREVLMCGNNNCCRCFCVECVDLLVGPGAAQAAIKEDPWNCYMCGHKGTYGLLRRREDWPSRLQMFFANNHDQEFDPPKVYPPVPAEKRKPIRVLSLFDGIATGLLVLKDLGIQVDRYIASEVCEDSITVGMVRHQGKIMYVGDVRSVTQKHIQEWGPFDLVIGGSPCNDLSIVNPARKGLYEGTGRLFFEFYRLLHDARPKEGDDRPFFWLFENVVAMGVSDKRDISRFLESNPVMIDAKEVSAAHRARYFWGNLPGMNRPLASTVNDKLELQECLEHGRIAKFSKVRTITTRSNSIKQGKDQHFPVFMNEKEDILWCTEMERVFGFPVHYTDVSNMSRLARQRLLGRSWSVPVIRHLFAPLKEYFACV

[4] = species: Mus musculus; experiment: Inhibition of TET in mouse HT22 cells assessed as reduction in global DNA 5-hmc level at 10 uM after 24 hrs by spectrophotometric method; type: cell-based
Outline: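 HT-22 immortalized mouse hippocampal neurons dosed at 10 μM in 1% DMSO for 24 h, then lysed; DNA extracted and 5hmC detected with a 5hmC-specific antibody, colorimetric read-out giving percent 5hmC of all cytosine species. Vehicle control; N = 6 biological replicates per group, mean ± SEM, one-way ANOVA.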

Row | inhibition [1] | inhibition [2] | inhibition [3] | Compound | inhibition [4]
1 | inactive | inactive |  | Nc1nc(=O)n(-c2ccccc2)cc1C(F)(F)F | 
2 | inactive | inactive |  | Nc1nc(=O)n(-c2ccc(-c3ccccc3)cc2)cc1Cl | 
3 |  | Active | inactive | Nc1nc(=O)n(-c2cccc(-c3ccccc3)c2)cc1Cl | Active
4 | inactive | inactive |  | Nc1ccn(-c2ccccc2)c(=O)n1 | 
5 | inactive | inactive |  | Nc1nc(=O)n(-c2ccccc2-c2ccccc2)cc1Cl | 
6 | 43% | 57% |  | Nc1nc(=O)n(-c2ccccc2)cc1Cl | inactive
